Here are results for 3 molecules from article PMC8551014 (Nature chemical biology, 2021).

The target of series [1] is dpIRE1α* (dephosphorylated IRE1α*) (Homo sapiens, UniProt O75460). The series is described as follows: In vitro determination of dpIRE1α*–inhibitor complex Kdimer. It counts as biochemical. The following applies: relative to apo-dpIRE1α*. In short, it runs like this:
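IRE1α* dephosphorylated overnight at 4 °C with λ-PPase (5:1 molar) in HEPES pH 7.5/NaCl/1 mM MnCl2/DTT/Brij 35; checked by phospho-protein blot. Then titrated two-fold from 2 or 4 μM in Tris pH 7.5 assay buffer; 30 min RT with 50 μM test compound. Alexa647-quencher XBP1 mini-substrate (6 μM final). Fluorescence ex 650/em 665 nm. n=3, mean ± SEM.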

The subject of series [2] is mouse splenocytes (C57BL/6). The series is described as follows: ELISA for secreted IgM from LPS-treated splenocytes. The following applies: 1 μg/mL LPS for three days, 20 μM-1.25 μM. It counts as cell-based. In short, it runs like this: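 C57BL/6 splenocytes, red cells lysed, CellTrace Violet-loaded, plated at 2.5 × 10^5 cells/well in complete RPMI; ±1 μg/ml LPS; test compound in two-fold dilutions (20–1.25 μM) from DMSO at 1:2000 final; 3 days, 37 °C, 5% CO2. Supernatant IgM by ELISA: 1 μg/ml goat anti-IgM capture, anti-IgM-HRP (1:3000), TMB, 1 N H2SO4 stop, A450. n=3, mean ± SEM; one-tailed t-test.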
Background: ELISA stands for enzyme-linked immunosorbent assay.

The target of another series is IRE1α* (Homo sapiens, UniProt O75460). The series is described as follows: In vitro determination of IRE1α*–inhibitor complex Kdimer. It counts as biochemical. The following applies: inhibitor-bound IRE1α*.
Another series deals with XBP1 mRNA splicing. In words: XBP1 mRNA splicing in ER-stressed INS-1 cells. It counts as cell-based, rat. The following applies: INS-1 cells treated with brefeldin A or thapsigargin and KIRA8. In short, it runs like this:
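Parental INS-1 cells on poly-D-lysine, grown 48 h. Test compound or DMSO given 1 h before brefeldin A, thapsigargin or DTT. In the sequential format: 10 μM first compound for 30 min, then second compound (0.5 or 1 μM) for 30 min, then 2 mM DTT. Intron-spanning XBP1 RT-PCR, PstI digest, EtBr gel, % spliced. n=3, mean ± SEM; two-tailed t-test versus DTT.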

Series [3] deals with mouse splenocytes (C57BL/6). The series is described as follows: Plasma cell differentiation of LPS-treated mouse splenocytes, flow cytometry. It counts as cell-based. In short, it runs like this:
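Splenocytes cultured 3 days ±1 μg/mL LPS with test compound (20–1.25 μM, two-fold, DMSO 1:2000). Cells stained with LIVE/DEAD near-IR (1:1000, 20 min, ice), then anti-CD19/CD45R/CD138 (15 min, ice), then permeabilized for intracellular XBP1s. Plasmablasts gated as CD19+ B220-low CD138-high; division from vital-dye dilution. n=3, mean ± SEM; one-tailed t-test.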

Setting [4] is: 1 μg/mL LPS for three days, 20 μM-1.25 μM.

“Also recorded” adds a separate entry of the source.

Sequence of dpIRE1α* (dephosphorylated IRE1α*) (O75460 547-977): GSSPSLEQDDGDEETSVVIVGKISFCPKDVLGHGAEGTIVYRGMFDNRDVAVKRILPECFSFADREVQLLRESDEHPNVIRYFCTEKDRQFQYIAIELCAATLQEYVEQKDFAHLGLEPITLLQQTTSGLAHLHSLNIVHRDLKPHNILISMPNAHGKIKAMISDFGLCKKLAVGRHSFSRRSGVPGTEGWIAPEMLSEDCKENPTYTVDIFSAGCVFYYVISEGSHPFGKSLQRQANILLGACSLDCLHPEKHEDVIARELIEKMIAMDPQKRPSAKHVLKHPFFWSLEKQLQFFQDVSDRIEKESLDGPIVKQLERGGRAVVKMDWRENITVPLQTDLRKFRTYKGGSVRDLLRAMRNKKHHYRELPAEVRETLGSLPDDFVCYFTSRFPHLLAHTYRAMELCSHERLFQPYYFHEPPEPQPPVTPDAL
Sequence of IRE1α* (O75460 547-977): as above

`O=C(Nc1c[nH]nc1-c1nc2ccc(CN3CCOCC3)cc2[nH]1)NC1CC1` [AT9283]: the “lowering of Kdimer of dpIRE1α* when complexed to ligand” value in series [1] was ~ 80 times.
Still for that read-out and setting: next, `NC(=O)Nc1cc(-c2cccc(F)c2)sc1C(=O)N[C@H]1CCCNC1` [AZD7762]: ~ 80 times.
Take `Cc1ccc2c(NS(=O)(=O)c3ccccc3Cl)cccc2c1Oc1ncccc1-c1ccnc(N[C@H]2CCCNC2)n1` [KIRA8]: the “IgM secretion” value in series [2] is “reductions”. Besides, on IRE1α*, the “formation of RNase active dimers / dimerization affinity of IRE1α*” value was “unable to form RNase active dimers at any concentration tested”. In the series on XBP1 mRNA splicing, the “XBP1 mRNA splicing” value is reported as “completely suppresses; also recorded: almost completely suppressed”. In series [3] (setting [4]), the “XBP1s expression in B cells” value is “reductions” and the “plasma cell differentiation, CD138+” value was “reductions”. Besides, the “toxicity to splenocytes” value in series [3] (10 μM and 20 μM KIRA8, LPS, three days) is on record as “cellular toxicity”.
